Results taken from ChEMBL document CHEMBL4689842, “EUbOPEN Chemogenomics Library wave 1” (2021).
Where “and” joins values, the source holds several entries; their conditions need not be identical. Equal entries are not always repeated.

System: HEK-293T
Experiment: Multiplex assay against HEK293T;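 as to Population Tubulin-Different-Phenotype (%): share of the cells with healthy nuclei that show this phenotype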
Type: toxicity, cell-based
Details: human
Procedure, shortened: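 Cells stained live at seeding with Hoechst33342, BioTracker Green Microtubule Cytoskeleton Dye, MitoTracker Red and Annexin V Alexa Fluor 680 were imaged on a CQ1 microscope at 37°C and 5% CO2 after compound addition. Their classification by CellPathfinder machine-learning gating ran from Hoechst high-intensity objects versus normal cells, to healthy, pyknosed or fragmented nuclei among normal cells, to mitotic or apoptotic among pyknosed cells. Tubulin, mitochondrial-mass and membrane-permeability phenotypes are per cents of healthy-nucleus cells.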

[1] = 12 h, 1 µM, compound concentration 1 uM, replicate 1
[2] = 12 h, 1 µM, compound concentration 1 uM, replicate 2
[3] = 12 h, 10 µM, compound concentration 10 uM, replicate 1
[4] = 12 h, 10 µM, compound concentration 10 uM, replicate 2
[5] = 24 h, 1 µM, compound concentration 1 uM, replicate 1
[6] = 24 h, 1 µM, compound concentration 1 uM, replicate 2
[7] = 24 h, 10 µM, compound concentration 10 uM, replicate 1
[8] = 24 h, 10 µM, compound concentration 10 uM, replicate 2
[9] = 48 h, 1 µM, compound concentration 1 uM, replicate 1
[10] = 48 h, 1 µM, compound concentration 1 uM, replicate 2
[11] = 48 h, 10 µM, compound concentration 10 uM, replicate 1
[12] = 48 h, 10 µM, compound concentration 10 uM, replicate 2

In the case of `Cc1cc(C)cc(-c2cnc3cc(Cl)c(-c4cccc(O)c4)cc3c2OCCCN)c1`, the “Population Apoptotic (%)” value [1] is reported as 53%, the “Population Fragmented Nuclei (%)” value [1] is reported as 11% and the “Population Healthy Nuclei (%)” value [1] is reported as 40%. The “Population Hoechst High Intensity Objects (%)” value [1] was 10%, the “Population Membrane Permeable-Phenotype (%)” value [1] was 3% and the “Population Mitochondria Different-Phenotype (%)” value [1] was 95%. For the same molecule, the “Population Mitotic Cells (%)” value [1] was 46%, the “Population Normal (%)” value [1] was 89% and the “Population Pyknosed Nuclei (%)” value [1] was 47%. The “Population Tubulin-Different-Phenotype (%)” value [1] was 92%, the “Total Cell Count” value [1] was 349 and the “Population Apoptotic (%)” value [2] was 31%. For the same molecule, the “Population Fragmented Nuclei (%)” value [2] was 5%, the “Population Healthy Nuclei (%)” value [2] was 43% and the “Population Hoechst High Intensity Objects (%)” value [2] was 3%. The “Population Membrane Permeable-Phenotype (%)” value [2] was 6%, the “Population Mitochondria Different-Phenotype (%)” value [2] was 66% and the “Population Mitotic Cells (%)” value [2] was 68%. For the same molecule, the “Population Normal (%)” value [2] was 96%, the “Population Pyknosed Nuclei (%)” value [2] was 50% and the “Population Tubulin-Different-Phenotype (%)” value [2] was 63%. For the same molecule, the “Total Cell Count” value [2] was 251, the “Population Apoptotic (%)” value [3] was 70% and the “Population Fragmented Nuclei (%)” value [3] was 23%. For the same molecule, the “Population Healthy Nuclei (%)” value [3] was 1%, the “Population Hoechst High Intensity Objects (%)” value [3] was 13% and the “Population Membrane Permeable-Phenotype (%)” value [3] was 33%. For the same molecule, the “Population Mitochondria Different-Phenotype (%)” value [3] was 33%, the “Population Mitotic Cells (%)” value [3] was 29% and the “Population Normal (%)” value [3] was 86%. The “Population Pyknosed Nuclei (%)” value [3] was 74%, the “Population Tubulin-Different-Phenotype (%)” value [3] was 66% and the “Total Cell Count” value [3] was 226. The “Population Apoptotic (%)” value [4] was 90%, the “Population Fragmented Nuclei (%)” value [4] was 5% and the “Population Healthy Nuclei (%)” value [4] was 18%. The “Population Hoechst High Intensity Objects (%)” value [4] was 3%, the “Population Membrane Permeable-Phenotype (%)” value [4] was 0% and the “Population Mitochondria Different-Phenotype (%)” value [4] was 91%. For the same molecule, the “Population Mitotic Cells (%)” value [4] was 9%, the “Population Normal (%)” value [4] was 96% and the “Population Pyknosed Nuclei (%)” value [4] was 76%. The “Population Tubulin-Different-Phenotype (%)” value [4] was 97%, the “Total Cell Count” value [4] was 192 and the “Population Apoptotic (%)” value [5] was 53%. The “Population Fragmented Nuclei (%)” value [5] was 15%, the “Population Healthy Nuclei (%)” value [5] was 26% and the “Population Hoechst High Intensity Objects (%)” value [5] was 12%. For the same molecule, the “Population Membrane Permeable-Phenotype (%)” value [5] was 1%, the “Population Mitochondria Different-Phenotype (%)” value [5] was 98% and the “Population Mitotic Cells (%)” value [5] was 46%. The “Population Normal (%)” value [5] was 87%, the “Population Pyknosed Nuclei (%)” value [5] was 57% and the “Population Tubulin-Different-Phenotype (%)” value [5] was 90%. For the same molecule, the “Total Cell Count” value [5] was 358, the “Population Apoptotic (%)” value [6] was 39% and the “Population Fragmented Nuclei (%)” value [6] was 6%. The “Population Healthy Nuclei (%)” value [6] was 56%, the “Population Hoechst High Intensity Objects (%)” value [6] was 2% and the “Population Mitochondria Different-Phenotype (%)” value [6] was 81%. The “Population Mitotic Cells (%)” value [6] was 60%, the “Population Normal (%)” value [6] was 97% and the “Population Pyknosed Nuclei (%)” value [6] was 36%. The “Population Tubulin-Different-Phenotype (%)” value [6] was 79%, the “Total Cell Count” value [6] was 296 and the “Population Apoptotic (%)” value [7] was 77%. The “Population Fragmented Nuclei (%)” value [7] was 22%, the “Population Healthy Nuclei (%)” value [7] was 1% and the “Population Hoechst High Intensity Objects (%)” value [7] was 12%. For the same molecule, the “Population Membrane Permeable-Phenotype (%)” value [7] was 0%, the “Population Mitochondria Different-Phenotype (%)” value [7] was 66% and the “Population Mitotic Cells (%)” value [7] was 22%. The “Population Normal (%)” value [7] was 87%, the “Population Pyknosed Nuclei (%)” value [7] was 76% and the “Population Tubulin-Different-Phenotype (%)” value [7] was 66%. The “Total Cell Count” value [7] was 232, the “Population Apoptotic (%)” value [8] was 94% and the “Population Fragmented Nuclei (%)” value [8] was 6%. For the same molecule, the “Population Healthy Nuclei (%)” value [8] was 9%, the “Population Hoechst High Intensity Objects (%)” value [8] was 8% and the “Population Membrane Permeable-Phenotype (%)” value [8] was 6%. The “Population Mitochondria Different-Phenotype (%)” value [8] was 75%, the “Population Mitotic Cells (%)” value [8] was 5% and the “Population Normal (%)” value [8] was 91%. For the same molecule, the “Population Pyknosed Nuclei (%)” value [8] was 83%, the “Population Tubulin-Different-Phenotype (%)” value [8] was 75% and the “Total Cell Count” value [8] was 183. The “Population Apoptotic (%)” value [9] was 51%, the “Population Fragmented Nuclei (%)” value [9] was 17% and the “Population Healthy Nuclei (%)” value [9] was 13%. For the same molecule, the “Population Hoechst High Intensity Objects (%)” value [9] was 18%, the “Population Membrane Permeable-Phenotype (%)” value [9] was 0% and the “Population Mitochondria Different-Phenotype (%)” value [9] was 87%. For the same molecule, the “Population Mitotic Cells (%)” value [9] was 48%, the “Population Normal (%)” value [9] was 81% and the “Population Pyknosed Nuclei (%)” value [9] was 68%. The “Population Tubulin-Different-Phenotype (%)” value [9] was 75%, the “Total Cell Count” value [9] was 352 and the “Population Apoptotic (%)” value [10] was 33%. For the same molecule, the “Population Fragmented Nuclei (%)” value [10] was 5%, the “Population Healthy Nuclei (%)” value [10] was 75% and the “Population Hoechst High Intensity Objects (%)” value [10] was 6%. The “Population Membrane Permeable-Phenotype (%)” value [10] was 3%, the “Population Mitochondria Different-Phenotype (%)” value [10] was 55% and the “Population Mitotic Cells (%)” value [10] was 66%. The “Population Normal (%)” value [10] was 93%, the “Population Pyknosed Nuclei (%)” value [10] was 19% and the “Population Tubulin-Different-Phenotype (%)” value [10] was 69%. The “Total Cell Count” value [10] was 406, the “Population Apoptotic (%)” value [11] was 80% and the “Population Fragmented Nuclei (%)” value [11] was 27%. The “Population Healthy Nuclei (%)” value [11] was 1%, the “Population Hoechst High Intensity Objects (%)” value [11] was 16% and the “Population Membrane Permeable-Phenotype (%)” value [11] was 0%. For the same molecule, the “Population Mitochondria Different-Phenotype (%)” value [11] was 50%, the “Population Mitotic Cells (%)” value [11] was 19% and the “Population Normal (%)” value [11] was 83%. For the same molecule, the “Population Pyknosed Nuclei (%)” value [11] was 71%, the “Population Tubulin-Different-Phenotype (%)” value [11] was 50% and the “Total Cell Count” value [11] was 238. The “Population Apoptotic (%)” value [12] was 96%, the “Population Fragmented Nuclei (%)” value [12] was 15% and the “Population Healthy Nuclei (%)” value [12] was 14%. For the same molecule, the “Population Hoechst High Intensity Objects (%)” value [12] was 7%, the “Population Membrane Permeable-Phenotype (%)” value [12] was 12% and the “Population Mitochondria Different-Phenotype (%)” value [12] was 79%. For the same molecule, the “Population Mitotic Cells (%)” value [12] was 3%, the “Population Normal (%)” value [12] was 92% and the “Population Pyknosed Nuclei (%)” value [12] was 70%. For the same molecule, the “Population Tubulin-Different-Phenotype (%)” value [12] was 83% and the “Total Cell Count” value [12] was 179.

For `CCOCCn1cc(C(=O)Nc2ccc(-n3nc(-c4cccnc4)cc3C(F)(F)F)cn2)ccc1=O` [BI 1935], the “Population Fragmented Nuclei (%)” value [3] was 15% and 16% and 10%, the “Population Healthy Nuclei (%)” value [3] was 27% and 50% and 70% and the “Population Hoechst High Intensity Objects (%)” value [3] was 20% and 15% and 10%. For the same molecule, the “Population Membrane Permeable-Phenotype (%)” value [3] was 6%, the “Population Mitotic Cells (%)” value [3] was 30% and 78% and 83% and the “Population Normal (%)” value [3] was 80% and 84% and 89%. For the same molecule, the “Total Cell Count” value [3] was 285 and 667 and 651, the “Population Fragmented Nuclei (%)” value [4] was 3% and 7% and the “Population Healthy Nuclei (%)” value [4] was 29% and 84% and 87%. For the same molecule, the “Population Membrane Permeable-Phenotype (%)” value [4] was 3% and 10% and 2%, the “Population Mitotic Cells (%)” value [4] was 71% and 84% and 95% and the “Population Normal (%)” value [4] was 91% and 96% and 97%. The “Population Fragmented Nuclei (%)” value [7] was 20% and 16% and 10%, the “Population Healthy Nuclei (%)” value [7] was 33% and 62% and 81% and the “Population Hoechst High Intensity Objects (%)” value [7] was 18% and 14%. For the same molecule, the “Population Mitotic Cells (%)” value [7] was 29% and 75% and 80%, the “Population Normal (%)” value [7] was 81% and 85% and the “Total Cell Count” value [7] was 309 and 632 and 787. For the same molecule, the “Population Healthy Nuclei (%)” value [8] was 43% and 88% and 71%, the “Population Hoechst High Intensity Objects (%)” value [8] was 2% and 4% and the “Population Mitotic Cells (%)” value [8] was 53% and 88% and 98%. The “Population Normal (%)” value [8] was 97% and 95%, the “Population Apoptotic (%)” value [11] was 59% and the “Population Fragmented Nuclei (%)” value [11] was 22%. The “Population Healthy Nuclei (%)” value [11] was 33%, the “Population Hoechst High Intensity Objects (%)” value [11] was 17% and the “Population Membrane Permeable-Phenotype (%)” value [11] was 2%. For the same molecule, the “Population Mitochondria Different-Phenotype (%)” value [11] was 89%, the “Population Mitotic Cells (%)” value [11] was 40% and the “Population Normal (%)” value [11] was 82%. For the same molecule, the “Population Pyknosed Nuclei (%)” value [11] was 44%, the “Population Tubulin-Different-Phenotype (%)” value [11] was 93% and the “Total Cell Count” value [11] was 341. The “Population Apoptotic (%)” value [12] was 33%, the “Population Fragmented Nuclei (%)” value [12] was 4% and the “Population Healthy Nuclei (%)” value [12] was 61%. The “Population Hoechst High Intensity Objects (%)” value [12] was 4%, the “Population Membrane Permeable-Phenotype (%)” value [12] was 6% and the “Population Mitochondria Different-Phenotype (%)” value [12] was 55%. The “Population Mitotic Cells (%)” value [12] was 66%, the “Population Normal (%)” value [12] was 95% and the “Population Pyknosed Nuclei (%)” value [12] was 33%. For the same molecule, the “Population Tubulin-Different-Phenotype (%)” value [12] was 79% and the “Total Cell Count” value [12] was 283.
